Data from ChEMBL document CHEMBL1123413, “Synthesis and biological evaluation of 1-(1,2-benzisothiazol-3-yl)- and (1,2-benzisoxazol-3-yl)piperazine derivatives as potential antipsychotic agents” (J Med Chem, 1986).
pIC50: −log10 of the molar value.

Columns and labels:
[1] = target: T1, Adrenergic receptor alpha-1 (Rattus norvegicus, UniProt P15823+P23944+P43140)
T1 sequence (P15823 whole entry): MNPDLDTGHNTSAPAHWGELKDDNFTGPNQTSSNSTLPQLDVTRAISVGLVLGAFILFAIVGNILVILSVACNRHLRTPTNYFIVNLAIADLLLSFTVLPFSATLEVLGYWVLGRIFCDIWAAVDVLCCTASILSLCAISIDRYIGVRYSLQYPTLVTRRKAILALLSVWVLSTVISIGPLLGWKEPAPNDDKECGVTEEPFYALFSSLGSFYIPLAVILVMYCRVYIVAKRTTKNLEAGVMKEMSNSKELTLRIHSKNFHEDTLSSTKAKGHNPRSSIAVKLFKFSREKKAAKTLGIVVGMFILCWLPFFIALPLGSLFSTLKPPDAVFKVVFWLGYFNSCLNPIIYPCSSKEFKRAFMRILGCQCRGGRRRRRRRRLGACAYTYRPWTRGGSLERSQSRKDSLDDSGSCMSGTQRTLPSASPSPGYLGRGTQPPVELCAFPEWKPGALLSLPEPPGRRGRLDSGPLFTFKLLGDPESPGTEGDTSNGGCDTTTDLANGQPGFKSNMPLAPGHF
T1 sequence (P23944 whole entry): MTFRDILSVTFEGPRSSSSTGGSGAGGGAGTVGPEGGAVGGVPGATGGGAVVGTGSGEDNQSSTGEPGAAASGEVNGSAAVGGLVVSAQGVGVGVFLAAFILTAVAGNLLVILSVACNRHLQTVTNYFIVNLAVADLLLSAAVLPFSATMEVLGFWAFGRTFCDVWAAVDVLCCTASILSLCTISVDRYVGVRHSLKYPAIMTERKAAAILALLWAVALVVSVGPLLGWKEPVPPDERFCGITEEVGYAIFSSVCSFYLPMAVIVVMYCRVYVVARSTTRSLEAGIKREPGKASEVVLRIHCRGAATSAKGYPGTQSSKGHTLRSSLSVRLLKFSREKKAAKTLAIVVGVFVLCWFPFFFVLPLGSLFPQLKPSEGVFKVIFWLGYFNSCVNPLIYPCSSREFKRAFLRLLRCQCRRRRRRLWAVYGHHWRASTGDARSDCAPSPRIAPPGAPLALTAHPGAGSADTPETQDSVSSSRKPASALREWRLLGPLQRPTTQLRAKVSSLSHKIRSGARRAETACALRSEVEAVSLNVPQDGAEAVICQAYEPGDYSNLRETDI
T1 sequence (P43140 whole entry): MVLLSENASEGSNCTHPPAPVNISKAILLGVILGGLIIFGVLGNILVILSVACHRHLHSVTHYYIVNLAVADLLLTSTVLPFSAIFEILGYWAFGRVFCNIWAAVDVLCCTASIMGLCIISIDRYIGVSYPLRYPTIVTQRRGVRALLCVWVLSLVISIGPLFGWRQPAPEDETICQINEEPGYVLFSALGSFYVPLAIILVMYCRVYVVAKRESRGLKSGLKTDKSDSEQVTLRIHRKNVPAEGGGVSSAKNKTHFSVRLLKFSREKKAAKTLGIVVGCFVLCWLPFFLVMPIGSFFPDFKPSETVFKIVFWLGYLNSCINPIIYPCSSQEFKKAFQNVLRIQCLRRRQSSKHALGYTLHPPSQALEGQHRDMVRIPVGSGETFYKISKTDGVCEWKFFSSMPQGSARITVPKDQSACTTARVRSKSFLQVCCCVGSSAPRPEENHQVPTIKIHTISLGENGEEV

[2] = species on record: Rattus norvegicus; assay: Inhibition of conditioned avoidance response (CAR); type: functional
Outline: (§1)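 Rats trained to avoid an electric shock, test compound given orally, and block of the conditioned avoidance response scored. ED50 (mg/kg, po) with fiducial limits by the method of Berkson.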

[3] = target: D(2) dopamine receptor (Rattus norvegicus, UniProt P61169); assay: In vitro affinity for rat striatal Dopamine receptor D2 labeled with [3H]spiperone
D(2) dopamine receptor, sequence (P61169 whole entry): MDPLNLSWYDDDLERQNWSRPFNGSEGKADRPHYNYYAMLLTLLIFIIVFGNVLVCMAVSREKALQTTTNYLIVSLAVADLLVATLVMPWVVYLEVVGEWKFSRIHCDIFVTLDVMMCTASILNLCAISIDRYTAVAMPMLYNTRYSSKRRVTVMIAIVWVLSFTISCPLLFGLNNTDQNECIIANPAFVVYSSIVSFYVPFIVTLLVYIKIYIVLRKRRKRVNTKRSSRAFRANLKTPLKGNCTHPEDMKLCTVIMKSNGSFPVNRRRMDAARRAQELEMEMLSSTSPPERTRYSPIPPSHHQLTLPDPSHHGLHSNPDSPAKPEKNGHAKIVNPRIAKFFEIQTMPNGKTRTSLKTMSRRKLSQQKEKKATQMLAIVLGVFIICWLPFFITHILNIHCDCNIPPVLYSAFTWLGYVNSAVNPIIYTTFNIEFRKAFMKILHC

[4] = species on record: Rattus norvegicus; assay: Compound was tested for its ability to induce catalepsy in rats.; type: functional
Outline: (§2)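 Catalepsy was induced in rats with orally dosed compound as a predictor of extrapyramidal liability. ED50 (mg/kg, po) with fiducial limits by Berkson's method.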

[5] = species on record: Rattus norvegicus; assay: Compound was tested for inhibition of conditioned avoidance response (CAR ); type: functional
Outline: as §1

[6] = species on record: Mus musculus; assay: Oral effective dose against spontaneous motor activity in mouse; type: functional
[7] = species on record: Rattus norvegicus; assay: Oral effective dose against hexobarbatial potentiation in rat; type: functional
Outline: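 Hexobarbital sodium (40 mg/kg, ip) was given to nonfasted male rats 15, 30, 60 or 120 min after test drug, or 15 min after vehicle (distilled H2O or 0.5% methocel). Loss of righting reflex of 1-min duration was scored over about 10–15 min. Dose response at peak-effect time used 10 rats/dose; ED50 and fiducial limits by Berkson.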

[8] = species on record: Rattus norvegicus; assay: Oral effective dose against spontaneous motor activity in rat; type: functional
[9] = Lethal dose after peroral administration in mouse; type: toxicity, organism-based; conditions: in vivo, po
[10] = species on record: Rattus norvegicus; assay: Oral effective dose against ethanol potentiation in rat; type: functional
Outline: (§3)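 Nonfasted male rats received test drug or vehicle (distilled H2O or 0.5% methocel). EtOH (10 mL of 20% solution/kg, ip) followed at 15, 30, 60 or 120 min post-drug; the vehicle group got it at 15 min. Rats were watched about 10–15 min for loss of righting reflex lasting 1 min. Dose response at peak time used 10/dose; ED50 by Berkson.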

[11] = species on record: Rattus norvegicus; assay: Compound was tested for the inhibition of apomorphine-induced stereotype; type: functional
Outline: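 In rats, oral test compound was scored for block of apomorphine-induced stereotypy as an in vivo dopamine-system measure. ED50 (mg/kg, po) and fiducial limits by Berkson's method.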

[12] = species on record: Mus musculus; assay: Oral effective dose against physostigmine-induced lethality in mouse; type: functional
Outline: (§4)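 Groups of 10 nonfasted male mice dosed orally with test compound (initial 100 mg/kg) or vehicle (distilled H2O or 0.5% methocel). At 30 min, physostigmine given ip at 1.25 mg/kg, and lethality followed for up to 1 h. Active compounds retested at lower doses, 10 mice/dose, for dose response. ED50 by Berkson's method.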

[13] = species on record: Mus musculus; assay: Oral effective dose against norepinephrine-induced lethality in mouse; type: functional
Outline: (§5)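 Groups of 10 nonfasted male mice dosed orally with test compound (initial 100 mg/kg) or vehicle (distilled H2O or 0.5% methocel). Active compounds retested at lower doses, 10 mice/dose, for dose response. ED50 by Berkson's method.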

[14] = target: Gamma-aminobutyric acid receptor subunit gamma-1 (Rattus norvegicus, UniProt P23574); assay: (§6) Inhibition of [3H]muscimol binding to Gamma-aminobutyric acid (GABA-A) receptor
Gamma-aminobutyric acid receptor subunit gamma-1, sequence (P23574 whole entry): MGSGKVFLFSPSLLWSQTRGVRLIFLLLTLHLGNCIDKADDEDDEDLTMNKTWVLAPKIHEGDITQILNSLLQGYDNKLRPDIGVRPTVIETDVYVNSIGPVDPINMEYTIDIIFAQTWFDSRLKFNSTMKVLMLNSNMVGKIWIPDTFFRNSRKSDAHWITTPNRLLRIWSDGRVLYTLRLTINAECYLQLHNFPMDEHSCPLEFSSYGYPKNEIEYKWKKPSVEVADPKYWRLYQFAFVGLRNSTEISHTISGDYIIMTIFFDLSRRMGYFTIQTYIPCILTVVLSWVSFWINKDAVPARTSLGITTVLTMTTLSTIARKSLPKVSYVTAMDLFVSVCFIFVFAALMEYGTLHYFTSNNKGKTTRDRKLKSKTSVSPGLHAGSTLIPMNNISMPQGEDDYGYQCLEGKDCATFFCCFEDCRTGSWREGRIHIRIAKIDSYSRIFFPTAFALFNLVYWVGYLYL

[15] = system: Rattus norvegicus; assay: Compound was tested for inhibition of hexobarbatial potentiation in rat when administered perorally; type: functional; conditions: po
Outline: (§7)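 Nonfasted male rats given test drug orally, vehicle distilled H2O or 0.5% methocel. Hexobarbital sodium (40 mg/kg) or EtOH (10 mL of 20% solution/kg) given ip at 15, 30, 60 or 120 min postdrug, controls 15 min after vehicle. Loss of righting reflex lasting 1 min scored over about 10–15 min. Dose response at time of peak effect, 10 rats/dose. ED50 and fiducial limits by Berkson's method.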

[16] = system: Rattus norvegicus; assay: (§8) Compound was tested for inhibition of ethanol potentiation in rat when administered perorally; type: functional; conditions: po
Outline: as §7

[17] = system: Mus musculus; assay: Compound was tested for inhibition of spontaneous motor activity in mouse when administered perorally; type: functional; conditions: po
[18] = target: GABA-A receptor; anion channel; assay: as §6; type: protein-complex assay, Rattus norvegicus
[19] = system: Mus musculus; assay: Compound was tested for inhibition of norepinephrine lethality in mouse when administered perorally; type: functional; conditions: po
Outline: as §5

[20] = system: Mus musculus; assay: Compound was tested for inhibition of physostigmine lethality in mouse when administered perorally; type: functional; conditions: po
Outline: as §4

[21] = system: Rattus norvegicus; assay: Compound was tested for inhibition of spontaneous motor activity in rat when administered perorally; type: functional; conditions: po
[22] = Binding affinity against histamine receptor was measured using radioligand ([3H]-pyrilamine) binding assay
[23] = system: Rattus norvegicus; assay: as §8; type: functional; conditions: po; remark: listed apart in the source
Outline: as §3

[24] = species on record: Rattus norvegicus; assay: Compound was tested for its ability to induce catalepsy in rats; type: functional
Outline: as §2

SMILES	IC50 [1] [nM]	ED50 [2] [mg/kg]	pIC50 [3]	ED50 [4] [mg/kg]	also measured
O=C1CC2(CCCC2)CC(=O)N1CCCN1CCN(c2nsc3ccccc23)CC1	3	> 100	6.84	–	–
O=C1CC2(CCCC2)CC(=O)N1CCCCN1CCN(c2noc3ccc(Cl)cc23)CC1	46	> 100	6.44	–	–
CC1CN(c2nsc3ccccc23)CCN1CCCCN1C(=O)CC2(CCCC2)CC1=O (stereo not drawn)	–	> 100	6.69	–	–
Cl.O=C1SC2(CCCC2)C(=O)N1CCCCN1CCN(c2nsc3ccccc23)CC1	9	–	7.38	45	ED50 [5]: 11.6 mg/kg
CSc1ccc2c(c1)N(CCC1CCCCN1C)c1ccccc1S2 (stereo not drawn) [THIORIDAZINE]	–	–	–	–	ED50 [6]: 12.8 mg/kg; ED50 [7]: 27.3 mg/kg; ED50 [8]: 33 mg/kg; LD50 [9]: 250 mg/kg; ED50 [10]: 56 mg/kg; ED50 [11]: 280 mg/kg; ED50 [12]: 45 mg/kg; ED50 [13]: 2.2 mg/kg; pIC50 [14]: < 6.00
Cl.c1ccc2c(N3CCNCC3)nsc2c1	510	> 100	< 6.00	–	–
O=C1CSC(=O)N1CCCCN1CCN(c2noc3ccc(Cl)cc23)CC1	33	> 100	6.36	–	–
Cl.c1ccc2c(N3CCNCC3)noc2c1	165	> 100	< 6.00	–	–
CCC1(CC)CC(=O)N(CCCCN2CCN(c3nsc4ccccc34)CC2)C(=O)C1.Cl	–	–	7.31	–	ED50 [5]: 35.2 mg/kg
O=C1CC2(CCCC2)CC(=O)N1CCCCN1CCN(c2nc3ccccc3s2)CC1	454	> 100	6.84	–	–
O=C1SC2(CCCC2)C(=O)N1CCCCN1CCN(c2noc3ccccc23)CC1	–	8.1	7.11	21.5	–
CN1CCN(C2=Nc3cc(Cl)ccc3Nc3ccccc32)CC1 [CLOZAPINE]	–	–	–	> 200	ED50 [15]: 1.69 mg/kg; ED50 [16]: 3.23 mg/kg; ED50 [17]: 1.9 mg/kg; pIC50 [18]: < 6.00; LD50 [9]: 219 mg/kg; ED50 [19]: 3.5 mg/kg; ED50 [20]: 5.4 mg/kg; ED50 [21]: 17.5 mg/kg; pIC50 [22]: 7.74
O=C1CC2(CCCC2)CC(=O)N1CCCCN1CCN(c2noc3cc(Cl)ccc23)CC1	5	26	7.23	–	–
CC1CN(CCCCN2C(=O)CC3(CCCC3)CC2=O)CCN1c1nsc2ccccc12 (stereo not drawn)	–	> 100	7.19	–	–
O=C1CC2(CCCC2)CC(=O)N1CCCCN1CCCN(c2nsc3ccccc23)CC1	–	> 100	6.63	–	–
CC1(C)CC(=O)N(CCCCN2CCN(c3nsc4ccccc34)CC2)C(=O)C1	4	–	7.64	15.2	ED50 [5]: 4.1 mg/kg; ED50 [11]: 4.8 mg/kg
O=C1CC2(CCCC2)CC(=O)N1CCCCN1CCN(c2noc3ccccc23)CC1	7	10.6	7.60	68.2	ED50 [11]: 20.2 mg/kg
OC(CCCN1CCN(c2noc3ccccc23)CC1)c1ccc(F)cc1 (stereo not drawn)	2	1	7.52	2.2	ED50 [11]: 2.3 mg/kg
Cl.O=C1CSC(=O)N1CCCCN1CCN(c2nsc3ccccc23)CC1	0.9	–	7.28	–	ED50 [5]: 27.8 mg/kg
O=C(CCCN1CCC(O)(c2ccc(Cl)cc2)CC1)c1ccc(F)cc1 [HALOPERIDOL]	–	2.8	–	0.58	ED50 [17]: 0.45 mg/kg; LD50 [9]: 500 mg/kg; ED50 [11]: 0.5 mg/kg; ED50 [23]: 0.28 mg/kg; ED50 [19]: 26 mg/kg; ED50 [20]: > 80 mg/kg; ED50 [21]: 0.73 mg/kg
O=C(CCCN1CCN(c2nsc3ccccc23)CC1)c1ccc(F)cc1	8	7.4	8.00	–	ED50 [24]: 16.4 mg/kg
OC(CCCN1CCN(c2nsc3ccccc23)CC1)c1ccc(F)cc1 (stereo not drawn)	2	2.4	8.70	–	ED50 [24]: 5 mg/kg
O=C1SC2(CCCC2)C(=O)N1CCCCN1CCCN(c2noc3ccccc23)CC1	–	> 100	< 6.00	–	–
CCCC1(C)CC(=O)N(CCCCN2CCN(c3nsc4ccccc34)CC2)C(=O)C1.Cl	9	–	7.26	–	ED50 [5]: 24.3 mg/kg
O=C(CCCN1CCN(c2noc3ccccc23)CC1)c1ccc(F)cc1	5	5.8	7.16	–	ED50 [24]: 39.9 mg/kg
CN(C)CCCN1c2ccccc2Sc2ccc(Cl)cc21 [CHLORPROMAZINE]	–	–	–	4.1	ED50 [17]: 3.6 mg/kg; LD50 [9]: 250 mg/kg; ED50 [11]: 9.6 mg/kg; ED50 [19]: 2.72 mg/kg; ED50 [21]: 17.2 mg/kg
CN1CCN(CCCN2c3ccccc3Sc3ccc(C(F)(F)F)cc32)CC1 [TRIFLUOPERAZINE]	350	6.9	–	3	ED50 [11]: 6.5 mg/kg
O=C1CSC(=O)N1CCCCN1CCN(c2noc3ccccc23)CC1	1	8.3	6.62	11.7	–
